According to ChEMBL document CHEMBL1136923, “Highly potent, orally available anti-inflammatory broad-spectrum chemokine inhibitors” (J Med Chem, 2009):

Tests used:
[1] = target: C-C chemokine receptor type 2 (Homo sapiens) (UniProt P41597); experiment: Antagonist activity at CCR2 in human THP1 cells assessed as inhibition of CCL2-induced chemotaxis after 2 hrs by microtiter format trans-well migration assay; type: functional, cell-based; conditions: THP-1
Method in brief: (§1)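 Microtiter trans-well migration assay in Gey's balanced salt solution with 1 mg/mL endotoxin-free BSA, no fetal calf serum. Migration ran 2 h at 37 °C. Compounds dissolved in DMSO and added to both top and bottom compartments, final DMSO 1%.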

[2] = target: C-C chemokine receptor type 2 (Homo sapiens) (UniProt P41597); experiment: Antagonist activity at CCR2 in human THP1 cells assessed as inhibition of CCL2-induced chemotaxis at 1000 nM after 2 hrs by microtiter format trans-well migration assay; type: functional, cell-based; conditions: THP-1; method in brief: as §1
[3] = target: C-C chemokine receptor type 2 (Homo sapiens) (UniProt P41597); experiment: Antagonist activity at CCR2 in human THP1 cells assessed as inhibition of CCL2-induced chemotaxis at 100 nM after 2 hrs by microtiter format trans-well migration assay; type: functional, cell-based; conditions: THP-1; method in brief: as §1
[4] = target: C-C chemokine receptor type 2 (Homo sapiens) (UniProt P41597); experiment: Antagonist activity at CCR2 in human THP1 cells assessed as inhibition of CCL2-induced chemotaxis at 10 nM after 2 hrs by microtiter format trans-well migration assay; type: functional, cell-based; conditions: THP-1; method in brief: as §1
[5] = target: C-C chemokine receptor type 2 (Homo sapiens) (UniProt P41597); experiment: Antagonist activity at CCR2 in human THP1 cells assessed as inhibition of CCL2-induced chemotaxis at 1 nM after 2 hrs by microtiter format trans-well migration assay; type: functional, cell-based; conditions: THP-1; method in brief: as §1
[6] = target: C-C chemokine receptor type 2 (Homo sapiens) (UniProt P41597); experiment: Antagonist activity at CCR2 in human THP1 cells assessed as inhibition of CCL2-induced chemotaxis at 0.1 nM after 2 hrs by microtiter format trans-well migration assay; type: functional, cell-based; conditions: THP-1; method in brief: as §1
[7] = system: Mus musculus; experiment: Antiinflammatory activity in sc dosed mouse assessed as inhibition of LPS-induced TNFalpha upregulation measured 2 hrs after LPS challenge; type: functional
[8] = system: Mus musculus; experiment: Antiinflammatory activity in sc dosed mouse assessed as inhibition of LPS-induced TNFalpha upregulation measured 2 hrs after LPS challenge relative to control; type: functional
Method in brief: (§2)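 Murine sublethal LPS endotoxemia screen. LPS is injected intraperitoneally and serum TNF-α is measured 2 h later as the end point. Compound is given subcutaneously or orally in a vehicle of 0.6% DMSO plus 1% carboxymethylcellulose (final concentrations) in sterile water. Values are % relative to control.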

[9] = system: Mus musculus; experiment: Antiinflammatory activity in mouse assessed as inhibition of LPS-induced TNFalpha upregulation at 830 pg, sc measured 2 hrs after LPS challenge; type: functional; method in brief: as §2
[10] = system: Mus musculus; experiment: Antiinflammatory activity in po dosed mouse assessed as inhibition of LPS-induced TNFalpha upregulation measured 2 hrs after LPS challenge; type: functional
[11] = system: Mus musculus; experiment: Antiinflammatory activity in po dosed mouse assessed as inhibition of LPS-induced TNFalpha upregulation measured 2 hrs after LPS challenge relative to control; type: functional; method in brief: as §2
[12] = system: Mus musculus; experiment: Antiinflammatory activity in mouse assessed as inhibition of LPS-induced TNFalpha upregulation at 0.0216 ug, sc measured 2 hrs after LPS challenge; type: functional
Method in brief: (§3)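 Murine sublethal endotoxemia: LPS given intraperitoneally, with serum TNF-α measured 2 h after the LPS injection as the end point. Compound was given subcutaneously or orally. Vehicle was 0.6% DMSO and 1% carboxymethylcellulose (final concentrations) in sterile water. Effect is reported as % relative to control.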

[13] = system: Mus musculus; experiment: Antiinflammatory activity in mouse assessed as inhibition of LPS-induced TNFalpha upregulation at 0.000216 mg, sc measured 2 hrs after LPS challenge; type: functional
Method in brief: (§4)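 Murine sublethal endotoxemia: LPS given intraperitoneally, serum TNF-α measured 2 h after LPS injection. Compound vehicle 0.6% DMSO plus 1% carboxymethylcellulose (final concentrations) in sterile water.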

[14] = system: Mus musculus; experiment: Antiinflammatory activity in mouse assessed as inhibition of LPS-induced TNFalpha upregulation at 0.00216 mg, sc measured 2 hrs after LPS challenge; type: functional; method in brief: as §3
[15] = system: Mus musculus; experiment: Antiinflammatory activity in mouse assessed as inhibition of LPS-induced TNFalpha upregulation at 0.0216 mg, sc measured 2 hrs after LPS challenge; type: functional; method in brief: as §3
[16] = system: Mus musculus; experiment: Antiinflammatory activity in mouse assessed as inhibition of LPS-induced TNFalpha upregulation at 0.216 mg, sc measured 2 hrs after LPS challenge; type: functional; method in brief: as §3
[17] = system: Mus musculus; experiment: Antiinflammatory activity in mouse assessed as inhibition of LPS-induced TNFalpha upregulation at 624 pg, po measured 2 hrs after LPS challenge; type: functional; method in brief: as §2
[18] = system: Mus musculus; experiment: Antiinflammatory activity in mouse assessed as inhibition of LPS-induced TNFalpha upregulation at 0.00312 ug, po measured 2 hrs after LPS challenge; type: functional; method in brief: as §3
[19] = system: Mus musculus; experiment: Antiinflammatory activity in mouse assessed as inhibition of LPS-induced TNFalpha upregulation at 0.0216 ug, po measured 2 hrs after LPS challenge; type: functional; method in brief: as §3
[20] = system: Mus musculus; experiment: Antiinflammatory activity in mouse assessed as inhibition of LPS-induced TNFalpha upregulation at 0.078 ug, po measured 2 hrs after LPS challenge; type: functional; method in brief: as §3
[21] = system: Mus musculus; experiment: Antiinflammatory activity in mouse assessed as inhibition of LPS-induced TNFalpha upregulation at 0.000216 mg, po measured 2 hrs after LPS challenge; type: functional; method in brief: as §4
[22] = system: Mus musculus; experiment: Antiinflammatory activity in mouse assessed as inhibition of LPS-induced TNFalpha upregulation at 0.000864 mg, po measured 2 hrs after LPS challenge; type: functional; method in brief: as §3
[23] = system: Mus musculus; experiment: Antiinflammatory activity in mouse assessed as inhibition of LPS-induced TNFalpha upregulation at 0.0065 mg, po measured 2 hrs after LPS challenge; type: functional; method in brief: as §3
[24] = system: Mus musculus; experiment: Antiinflammatory activity in mouse assessed as inhibition of LPS-induced TNFalpha upregulation at 0.0216 mg, po measured 2 hrs after LPS challenge; type: functional; method in brief: as §3
[25] = system: Mus musculus; experiment: Antiinflammatory activity in mouse assessed as inhibition of LPS-induced TNFalpha upregulation at 0.065 mg, po measured 2 hrs after LPS challenge; type: functional; method in brief: as §3
[26] = system: Mus musculus; experiment: Antiinflammatory activity in mouse assessed as inhibition of LPS-induced TNFalpha upregulation at 0.216 mg, po measured 2 hrs after LPS challenge; type: functional; method in brief: as §3
[27] = Half life in Sprague-Dawley rat at 1 mg/kg, iv administered as single dose; type: ADME, organism-based; design: dose 1 mg/kg, route intravenous; conditions: in vivo
Method in brief: (§5)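 Male Sprague-Dawley rats, three per compound, receive a single intravenous dose in 5% DMSO in 0.9% saline. Food and water are given ad libitum. Plasma is taken at 5, 15, 30, 60, 120, 180, 240 and 480 min. Drug is measured by LC/MS/MS after extraction with 0.1% formic acid in acetonitrile. The curve is back-extrapolated to time zero assuming an initial volume of 0.26 L/kg.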

[28] = Volume of distribution at steady state in Sprague-Dawley rat at 1 mg/kg, iv administered as single dose; type: ADME, organism-based; design: dose 1 mg/kg, route intravenous; conditions: in vivo, read-out: Vdss; method in brief: as §5
[29] = system: Rattus norvegicus; experiment: AUC (0 to t) in Sprague-Dawley rat at 1 mg/kg, iv administered as single dose; type: ADME, organism-based, Plasma; design: dose 1 mg/kg, route intravenous; conditions: in vivo
Method in brief: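 Male Sprague-Dawley rats, three per compound per route, single dose. IV vehicle 5% DMSO in 0.9% saline; oral gavage vehicle 1% carboxymethylcellulose in 0.9% saline; fed ad libitum. Plasma taken 5–480 min post-dose, extracted with 0.1% formic acid in acetonitrile, quantified by LC/MS/MS (positive mode). AUC(0–t) by linear/log trapezoidal rule; IV curve back-extrapolated assuming initial volume 0.26 L/kg.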

[30] = Fractional bioavailability in Sprague-Dawley rat at 3 mg/kg, po administered as single dose; type: ADME, organism-based; conditions: in vivo
Method in brief: (§6)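 Male Sprague-Dawley rats, three per compound, receive a single oral dose by gavage in 1% carboxymethylcellulose in 0.9% saline, with food and water ad libitum. Plasma is sampled from 5 to 480 min and drug is quantified by positive-mode LC/MS/MS after acetonitrile/formic acid extraction. The lower limit of quantitation is about 2 ng/mL. Exposure is AUC(0→t) by the linear/log trapezoidal rule, and F is oral fractional bioavailability.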

[31] = system: Rattus norvegicus; experiment: Plasma concentration in Sprague-Dawley rat at 3 mg/kg, po administered as single dose; type: ADME, organism-based; design: dose 3 mg/kg, route oral; conditions: in vivo; method in brief: as §6
[32] = target: C-C chemokine receptor type 2 (Homo sapiens) (UniProt P41597); experiment: Antagonist activity at CCR2 in human THP1 cells assessed as inhibition of CCL2-induced chemotaxis at 0.01 nM after 2 hrs by microtiter format trans-well migration assay; type: functional, cell-based; conditions: THP-1; method in brief: as §1

C-C chemokine receptor type 2 (Homo sapiens), sequence (P41597 whole entry, looked up): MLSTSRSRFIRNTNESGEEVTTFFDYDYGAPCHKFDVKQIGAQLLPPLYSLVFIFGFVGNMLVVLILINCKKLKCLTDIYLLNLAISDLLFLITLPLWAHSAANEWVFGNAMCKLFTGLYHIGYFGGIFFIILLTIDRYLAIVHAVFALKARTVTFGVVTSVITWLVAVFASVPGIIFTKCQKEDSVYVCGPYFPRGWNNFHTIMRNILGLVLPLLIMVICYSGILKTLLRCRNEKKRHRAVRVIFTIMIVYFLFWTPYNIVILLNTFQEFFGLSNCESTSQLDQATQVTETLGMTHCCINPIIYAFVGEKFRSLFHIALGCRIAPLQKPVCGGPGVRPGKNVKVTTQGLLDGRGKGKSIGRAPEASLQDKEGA

Compound: CCC(C)(C)C(=O)N[C@H]1CCCCNC1=O
- ED50 [1]: 0.07 nM

Compound: O=C1NCCCC[C@@H]1NC(=O)C12CC3CC(CC(C3)C1)C2
- ED50 [1]: 0.09 nM
- inhibition [2]: 100%
- inhibition [3]: 98%
- inhibition [4]: 100%
- inhibition [5]: 99%
- inhibition [6]: 11%
- ED50 [7]: 2 µg/kg
- inhibition (INH) [8]: 90%
- inhibition (INH) [9]: -12%
- ED50 [10]: 0.5 µg/kg
- inhibition (INH) [11]: 90%
- inhibition (INH) [12]: 29%
- inhibition (INH) [13]: 56%
- inhibition (INH) [14]: 71%
- inhibition (INH) [15]: 89%
- inhibition (INH) [16]: 89%
- inhibition (INH) [17]: 8%
- inhibition (INH) [18]: 30%
- inhibition (INH) [19]: 60%
- inhibition (INH) [20]: 59%
- inhibition (INH) [21]: 76%
- inhibition (INH) [22]: 78%
- inhibition (INH) [23]: 71%
- inhibition (INH) [24]: 75%
- inhibition (INH) [25]: 83%
- inhibition (INH) [26]: 91%
- half-life [27]: 16 min
- Vd [28]: 0.8 L/kg
- AUC [29]: 477 ng·min/mL
- bioavailability [30]: < 1%
- Cp [31]: < 2 ng/mL

Compound: CCCCCCCCCCCC(=O)N[C@H]1CCCCNC1=O
- ED50 [1]: 15 nM

Compound: CCCCCC12CCC(C(=O)N[C@H]3CCCCNC3=O)(CC1)CC2
- ED50 [1]: 7 nM

Compound: O=C1NCCCC[C@H]1NC(=O)C12CC3CC(CC(C3)C1)C2
- ED50 [1]: 0.44 nM
- inhibition [2]: 100%
- inhibition [3]: 101%
- inhibition [4]: 98%
- inhibition [5]: 46%
- inhibition [6]: 14%
- inhibition [32]: 26%
